Experimental data pooled from the literature.
Protocols differ between the studies behind these lines.
Target: Receptor tyrosine-protein kinase erbB-2 (ERBB2, Homo sapiens, UniProt P04626)

Structure (SMILES) | effect on | action | method | tested at | quantity | result
COc1ccc2oc(-c3ccc4nc(N)oc4c3)c/c(=N\c3ccccc3NC(=O)CCN)c2c1 | binding |  |  | 1 µM | remaining binding | 104%
COc1c(Cl)cccc1Nc1c(-c2ccncc2OC[C@@H]2COCCO2)[nH]c2c1C(=O)NCC2 | enzyme activity | inhibitor | radiometric | 1 µM | inhibition | > 80%
C[C@H]1CC[C@H](n2c3cnccc3c3cnc(Nc4ccc5c(n4)CCN(C(=O)CO)C5)nc32)CC1 | binding |  | competition with immobilised ligand | 1 µM | remaining binding | 100%
CCCCC(=O)Nc1ccc(-c2ccc3ncn(CCC)c(=O)c3c2)cn1 | binding |  | competition with immobilised ligand | 0.5 µM | remaining binding | 97%
C1=C/COCc2cc(ccc2OCCN2CCCC2)Nc2nccc(n2)-c2cccc(c2)COC/1 | binding |  |  | 0.1 µM | remaining binding | 100%
C#Cc1cnc(Nc2ccnc(CO)c2)nc1Nc1ccccc1S(C)(=O)=NC#N (stereo not shown) | cell-free assay |  |  | 1 µM | remaining signal | 86%
CO[C@@H]1[C@H](N(C)C(=O)c2ccccc2)C[C@H]2O[C@]1(C)n1c3ccccc3c3c4c(c5c6ccccc6n2c5c31)C(=O)NC4 | enzyme activity | inhibitor |  | 1 µM | inhibition | 0%
N#Cc1ccc(NC(=O)Nc2ccccc2)cc1 | cell-free assay |  | competition with immobilised ligand | 25 µM | remaining binding | 100%
Cc1ccc(NC(=O)c2ccnc(C(F)(F)F)c2)cc1-c1cc(OCCO)nc(N2CCOCC2)c1 | binding |  | competition with immobilised ligand | 1 µM | remaining binding | 72%
C=CC(=O)N1CCC[C@@H](n2nc(-c3ccc(Oc4ccccc4)cc3)c3c(N)ncnc32)C1 | enzyme activity | inhibitor |  | 1 µM | inhibition | 100%
